Scp1 inh – Scp-1 (human) phosphatase inhibition | inhibition, % at 20 µM | Q9GZU7 | 340,000 compounds, 0.88% hits | Recombinant Scp1, phosphopeptide, malachite green phosphate absorbance;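 active = inhibition above about 50% at 20 µM, limit read from the data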;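 note: plate controls were DMSO wells with enzyme for no effect and wells lacking enzyme for full effect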
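Material: truncated SCP-1 phosphatase (76-261aa) / Buffer or medium: 50 mM Tris acetate pH 5.5, 0.005% Tween-20, 10 mM MgCl2 / Compound dosing: one concentration, 20 µM, with 1.0% DMSO / Incubation: 45 min room-temperature reaction, 5 min colour, 30 min stabiliser / Detection: colorimetric free-phosphate detection, absorbance 630 nm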
DNMT1 block – blocks human DNA methyltransferase DNMT1; 360,000 compounds, 0.83% hits; P26358; DNMT1 molecular beacon, Hinp1I cleavage, fluorescence; AID 588458; inhibition (reported as % activation of signal), % at 10 µM; in the data active = inhibition above about 50%
STEP inh – inhibitors of human striatal-enriched phosphatase STEP; P54829; recombinant STEP, OMFP fluorogenic substrate, fluorescence; inhibition, % at 20 µM; 360,000 compounds, 0.25% hits; AID 588621;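 active = inhibition at 20 µM, scaled per plate between control wells, above about 37%, limit read from the data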;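 note: 0% = DMSO with enzyme and substrate and 100% = substrate only without enzyme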
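Assay system: isolated STEP enzyme. Buffer or medium: pH 6.0 Bis-Tris with DTT and Tween 20. Also added: fluorogenic phosphatase substrate OMFP at 25 µM final. Dosing: 20 µM, 1% DMSO. Timing: 20 min reaction, room temperature, in the dark. Measured by: fluorescence intensity, excitation 480 nm, emission 540 nm. Evaluation: normalized % inhibition.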
GRK2 inh – human GRK2 inhibition via aptamer displacement. P25098. bead flow cytometry, FAM-aptamer displacement from GRK2. inhibition of aptamer binding, % at 10 µM. 330,000 compounds, 0.59% hits;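 active = inhibition of aptamer binding above 40%, roughly 3 SD of noise, on plates passing a quality check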;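 note: median bead fluorescence of bound FAM aptamer so fluorescent compounds give negative values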
Target sequence (P25098 whole entry, looked up): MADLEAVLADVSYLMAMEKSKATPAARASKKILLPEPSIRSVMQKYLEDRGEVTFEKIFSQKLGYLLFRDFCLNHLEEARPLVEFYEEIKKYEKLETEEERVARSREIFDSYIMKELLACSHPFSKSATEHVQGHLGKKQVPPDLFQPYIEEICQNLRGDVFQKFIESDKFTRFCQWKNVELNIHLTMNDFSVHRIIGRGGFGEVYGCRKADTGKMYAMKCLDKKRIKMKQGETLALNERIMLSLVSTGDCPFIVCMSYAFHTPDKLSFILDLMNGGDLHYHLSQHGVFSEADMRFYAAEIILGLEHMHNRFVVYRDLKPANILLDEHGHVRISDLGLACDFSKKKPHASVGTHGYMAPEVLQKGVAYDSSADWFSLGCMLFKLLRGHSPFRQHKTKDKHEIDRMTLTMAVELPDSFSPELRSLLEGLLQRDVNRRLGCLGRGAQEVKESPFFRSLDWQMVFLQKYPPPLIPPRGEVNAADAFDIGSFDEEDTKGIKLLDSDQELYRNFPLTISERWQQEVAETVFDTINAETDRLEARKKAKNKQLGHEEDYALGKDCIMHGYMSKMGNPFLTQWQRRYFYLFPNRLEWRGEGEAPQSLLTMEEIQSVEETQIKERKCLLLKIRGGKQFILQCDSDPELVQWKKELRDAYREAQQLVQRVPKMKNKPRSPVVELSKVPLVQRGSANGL
LMPTP inh – blocks human LMPTP phosphatase; recombinant LMPTP-A, OMFP fluorogenic substrate, fluorescence intensity; inhibition, % at 20 µM; 360,000 compounds, 0.22% hits; AID 651560;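 active = compounds that cut the enzyme signal by at least half of the control window in the single-dose screen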;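 note: plate controls were DMSO wells with enzyme plus substrate for no effect and substrate without enzyme for full effect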
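Assay system: LMPTP-A enzyme. Input: 0.625 nM LMPTP-A final. Probe or stimulus: 400 µM OMFP. Compound dosing: single 20 µM dose. Schedule: 50 min dark incubation at room temperature. Detection: fluorescence intensity of OMFP turnover product. Read-out: percent inhibition versus substrate-only and uninhibited controls. Benchmarks: no-enzyme low control, uninhibited high control.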
SUMO1-SIM PPI – alters human SUMO1 binding to SIM partners | inhibition, % at 20 µM | SUMO1 binding to a labelled peptide, TR-FRET, 1 h | AID 602429 | 360,000 compounds, 0.33% hits | P63165; in the data active = inhibition above about 37%
Target sequence (P63165 whole entry, looked up): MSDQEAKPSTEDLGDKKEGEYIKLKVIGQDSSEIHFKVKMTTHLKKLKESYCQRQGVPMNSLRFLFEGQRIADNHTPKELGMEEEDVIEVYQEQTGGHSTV
GRK2 CP1 – human GRK2 inhibition confirmation, cherry pick 1. shares compounds with GRK2 inh. bead-bound GRK2, FAM-aptamer displacement, flow cytometry. aptamer displacement, % at 10 µM. 2,000 compounds, 4% hits;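 active = aptamer displacement above 40%, near three times the noise of non-fluorescent compounds, on plates passing quality checks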;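 note: negative values mostly reflect intrinsic compound fluorescence rather than true enhancement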
FAM quench CP1 – aptamer fluorescence quenching in GRK2 counter-screen. shares compounds with GRK2 inh. Carboxyfluorescein RNA aptamer on beads, flow cytometry quenching; hits give low values. fluorescence response (% of DMSO), % at 10 µM. 2,000 tested, under 10 active;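 active = compounds that quench the bead-bound fluorescent RNA probe, cutting fluorescence to under half of the solvent control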;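 note: counterscreen run without GRK2 so only probe quenching by compound is measured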
GRK2 CP2 – human GRK2 inhibition confirmation, cherry pick 2; shares compounds with GRK2 inh; bead-bound GRK2, FAM-aptamer displacement, flow cytometry; inhibition of aptamer binding, % at 10 µM; 360 tested, under 10 active;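 active = inhibition of aptamer binding above 40%, about triple the noise seen with nonglowing compounds, on plates passing quality control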;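 note: negative values mostly come from compounds that fluoresce themselves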
FAM quench SP – quenches fluorescent RNA aptamer, GRK2 hit artifact. fluorescence response vs DMSO, % at 10 µM. shares compounds with GRK2 inh. AID 588494. carboxyfluorescein RNA aptamer beads, flow cytometry quenching; hits give low values. 360 tested, under 10 active;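 active = response vs DMSO under 50%, meaning signal dropped by over half, treated as fluorescence quencher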;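 note: labelled aptamer on streptavidin beads without GRK2 as a quench counter-screen; 100% = bead fluorescence of DMSO wells and lower means quenching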
* hit, by the source's call; . = no result given. An excerpt weighted towards active compounds, which were near 2.1% of everything screened.

SMILES | Scp1 inh | DNMT1 block | STEP inh | GRK2 inh | LMPTP inh | SUMO1-SIM PPI | GRK2 CP1 | FAM quench CP1 | others
O=C(/C=C/c1ccc(O)c(O)c1)O[C@@H]1C[C@](O)(C(=O)O)C[C@@H](O)[C@H]1O | -3 | 8 | -1 | 16 | -1 | -9 | -3 | 100
Cc1c(C(=O)NCc2ccccc2C(F)(F)F)sc(=O)n1Cc1ccc(F)cc1 | . | 7 | 0 | . | 2 | 8 | . | .
CC1=C(C(=O)N2CCCCCC2)CC(CC(=O)NCCc2ccccn2)C(=O)N1Cc1ccc(C(C)(C)C)cc1 (centres undefined) | . | . | . | . | 0 | 5 | . | .
O=c1oc2cc(O)ccc2c2ccccc12 | 11 | 11 | 0 | 1 | 1 | 2 | . | .
CCOC(=O)c1c(-c2cccs2)csc1NC(=O)CSc1ncn[nH]1 | -4 | -16 | 3 | 90* | 1 | 6 | 0 | 100
COCCNC(=O)C1(C)CCCN(C(=O)c2ccccc2)C1 (centres undefined) | . | 5 | 1 | . | -2 | 6 | . | .
Cc1occc1C(=O)N/N=C/c1ccc(-c2ccccc2)cc1 | 7 | 2 | 7 | 1 | 3 | -4 | . | .
O=C(NCCN1CCCC1)C1CCN(S(=O)(=O)N2CCC3(CC2)OCCO3)CC1 | -3 | -2 | 1 | 4 | 0 | -7 | . | .
O=C(Cn1c(=O)c2cccn2c2ccc(F)cc21)NCCCN1CCN(c2ccccc2F)CC1 | -1 | 0 | -2 | 0 | 1 | -2 | -32 | 98
CCOc1ccc2nc(NS(=O)(=O)c3ccc4c(c3)n(C)c(=O)n4C)sc2c1 | -2 | 3 | 2 | 61* | -1 | 14 | -4 | 95
Cc1ccc(NC2=C(Cl)C(=O)OC2OC(C)C)cc1 (centres undefined) | -4 | 4 | -3 | 47* | 0 | 1 | 0 | 97
CCOc1ccc(NC(=S)NC(=O)c2ccco2)cc1 | -14 | -2 | 0 | 74* | 0 | 4 | -3 | 101
COc1ccccc1C(=O)NC(=S)Nc1ccccc1N1CCCC1 | . | -15 | 3 | 0 | 2 | -2 | . | .
CCOC1CCCc2oc(-c3ccsc3)c(-c3cnc(OC)nc3)c21 (centres undefined) | . | . | . | . | -2 | 0 | . | .
COc1cc2sc3cc(NCC[C@@H]4CCCN4C)ccc3c(=O)c2cc1OC | -2 | -4 | 2 | 77* | 0 | 17 | . | . | GRK2 CP2=-23;FAM quench SP=97
CCCN(CCC)Cc1cc(=O)oc2ccc3ccccc3c12 | . | 7 | 5 | . | 2 | -6 | . | .
Cc1cc(OCc2nc(-c3ccncc3)no2)cc(C)c1Cl | 4 | -5 | 0 | 47* | 1 | 7 | -1 | 100
Cc1ccc(N2CCN(C(=O)C(=O)c3cccc([N+](=O)[O-])c3)CC2)cc1 | . | . | . | . | -1 | -23 | . | .
CCN(CCO)c1ncnc2onc(-c3ccc(F)cc3)c12 | -10 | -4 | -1 | 0 | -2 | -1 | . | .
Cc1noc(C)c1S(=O)(=O)N(C)C[C@H]1Oc2ccc(NS(=O)(=O)c3ccc(F)cc3)cc2C(=O)N([C@H](C)CO)C[C@@H]1C | 4 | 4 | -1 | 0 | -1 | 0 | . | .
O=C(COC(=O)C1CC1)Nc1ccc(Cl)cn1 | 12 | -4 | 4 | 53* | -3 | 4 | 4 | 96
Cn1c(SCc2cccc([N+](=O)[O-])c2)nc2ccccc2c1=O | -4 | 1 | 1 | 47* | 3 | -13 | -1 | 100
O=C(O)C(=Cc1ccc([N+](=O)[O-])cc1)c1cccc(Cl)c1 | . | 6 | -1 | . | -1 | -25 | . | .
CCNC(=O)c1cc2c(=O)n3cccc(C)c3nc2n(Cc2ccc(C)cc2)c1=N | 13 | 4 | 2 | 1 | 4 | -18 | . | .
Cc1cccc(C)c1NC(=O)C(c1ccnc2ccccc12)N1CCN(CCN(C)C)CC1 (centres undefined) | . | . | . | . | -3 | 0 | . | .
SMILES | Scp1 inh | DNMT1 block | STEP inh | GRK2 inh | LMPTP inh | SUMO1-SIM PPI | GRK2 CP1 | FAM quench CP1 | others
OCC1(CCCc2ccccc2)CCN(Cc2cnc(N3CCOCC3)s2)CC1 | 7 | -1 | 0 | 0 | -1 | 1 | -2 | 94
O=C(O)CCNc1cc(N2CCN(C(=O)c3ccco3)CC2)c2noc3c2c1C(=O)c1ccccc1-3 | 81* | 106* | 41* | 83* | 11 | 50* | -1 | 94
CC(=O)N1CCC(C(=O)NCCOc2cccc(C)c2)CC1 | -1 | 3 | 2 | 65* | -2 | 1 | -2 | 99
O=C(N/N=C\c1cc([N+](=O)[O-])ccc1N1CCOCC1)c1ccccn1 | -7 | 1 | -1 | 89* | -1 | -23 | 10 | 101
NC(c1csc(Nc2ncccn2)n1)c1ccccc1Cl (centres undefined) | . | 0 | -2 | . | -1 | -2 | . | .
Cc1onc(-c2ccccc2)c1C(=O)N1CCC(C)(C(=O)O)C1 (centres undefined) | . | 3 | -1 | . | -1 | -2 | . | .
O=C1c2ccccc2C(=O)c2c1cccc2N(CCO)CCO | -10 | -3 | -2 | 2 | 2 | -36 | . | .
O=C(Cc1ccccc1)Nn1cnc2ccccc21 | -7 | 1 | 0 | 55* | -1 | -3 | -4 | 97
O=C(NN1C(=O)/C(=C/C=C/c2ccco2)SC1=S)c1ccccc1O | 74* | 91* | 14 | 39 | 61* | 77* | 3 | 98
S=C(Nc1ccccc1)N1CCN(c2ccc(N3CCOCC3)nn2)CC1 | -7 | -2 | 2 | 0 | -1 | -12 | -1 | 90
COc1ccc2nc(NCCO)[nH]c2c1 | -5 | -1 | -3 | 0 | -2 | 4 | . | .
COC(=O)[C@]12CCCCC=C1N(Cc1ccccc1)C(=O)[C@H](CC(=O)NCC13CC4CC(CC(C4)C1)C3)C2 | . | . | . | . | 4 | 3 | . | .
Cc1oc(-c2ccc(Cl)cc2)nc1CN1CCC(C(=O)NCc2cccnc2)CC1 | 0 | -5 | -2 | 2 | 0 | 0 | . | .
Cc1cc2c(cc1C)-c1nnnn1C(N1CCCCC1)C(=O)N2 (centres undefined) | . | . | . | . | -1 | -5 | . | .
